In PubChem BioAssay AID449763 (Sanford-Burnham Center for Chemical Genomics, 2010) one finds activation data, which are given here for 92 compounds.

The whole screen tested about 330,000 compounds, of which about 1,100 (0.33%) were called active.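 The calls were made as follows: active = at 10 µM dose, activation of 40% or more, normalized to positive control; inactive = the rest.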 For the sample, actives were picked, then their nearest neighbours and some compounds at random.

The experiment in a line: activators of apoptotic CHOP UPR arm, primary screen, cell-based, CHO-CHOP luciferase reporter, luminescence, uHTS (AID 449763).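 Also: 100% = tunicamycin at 10 µg/mL and 0% = DMSO alone.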 The following applies: at 10 µM, hits give high values, percent of tunicamycin response over DMSO baseline. The gist of the method: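 Evaluation: % reporter activation, DMSO baseline versus tunicamycin full activation; System: CHO-CHOP luciferase reporter cell line; Input: 500 cells/well; Incubation: 6 h compound treatment, 37 °C; Measured by: Steady-Glo luciferase luminescence; Dosing: one dose, 10 µM in 0.5% DMSO; Buffer or medium: F12 medium, 10% FBS; Benchmarks: positive tunicamycin 10 µg/mL, negative DMSO alone.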
(Reporter assays use an easily measured gene product as a stand-in for the process of interest.)
Regarding `COC(=O)c1ccc(C(=O)OC)c(NC(=S)N2CCN(c3cc(Cl)ccc3C)CC2)c1`, the activation was 1.94% (inactive).
For the compound `Cn1c(SCc2ccc(F)cc2)nnc1-c1ccncc1`, the activation was 1.85% (inactive).
Then `O=C(Cc1ccccc1)NC(=S)Nc1ccc(N2CCCCC2)cc1`, with 0.603% (inactive); and `COCCNc1nc(-n2nc(C)cc2C)nc2sc3c(c12)CCCC3`, with 45.9% (active).
Then `CCOC(=O)CN(C(=O)CN1CCOCC1)c1ccc(Br)cc1`, with -1.27% (inactive).
Then `COc1cc(CC(=O)N/N=C/c2ccccc2)c([N+](=O)[O-])cc1OC`, with 0.0789% (inactive); and `Cc1onc(C(=O)NN)c1-c1csc(COc2ccccc2)n1`, with -0.475% (inactive).
For the compound `CCOCCCn1c(NN)nc2ccccc2c1=O`, the activation is 1.17% (inactive).
Consider `Oc1cc2c(cc1O)CN(C(=S)NCCc1ccc(Cl)cc1)CCC2`, for which the activation is 58.3% (active).
As for `O=C(O)C1C2C=CC(C2)C1C(=O)NCc1ccccc1` (configuration not stated), the figure is -1.58% (inactive); as for `COc1ccc(C(=O)NC2CC(C)(C)NC(C)(C)C2)cc1OC`, 0.193% (inactive).
For the compound `CCN(C(=O)COC(=O)/C=C/c1nc2ccccc2s1)C1CCS(=O)(=O)C1` (configuration not stated), the activation was 0.0282% (inactive).
As for `C/C(=N\NC(=O)c1cccc(N2CCCC2=O)c1)c1ccc(N)cc1`, the figure is 1.34% (inactive).
In the case of `O=C(NCCc1ccc(Cl)cc1)c1cccc(N2CCCC2=O)c1`, the activation is 54.4% (active).
Then `CN1CCC(=NNC(=O)c2ccc(N(Cc3ccc(Cl)cc3)S(C)(=O)=O)cc2)CC1`, with 0.73% (inactive); and `Cc1ccc(OCC(=O)Nc2ccc(NC(=O)c3cccs3)cc2)c(C)c1`, with 0.176% (inactive).
Then `Brc1ccc2c(c1)[C@H]1OCC[C@H]1[C@@H](c1cccs1)N2`, with -1.2% (inactive); and `O=C(CSc1nnc(SCc2ccc(F)cc2)s1)Nc1ccc(C(=O)O)cc1`, with -2.09% (inactive).
As for `CCOCCc1nn2c(=O)cc(CSCC(=O)Nc3cccc(C)c3C)nc2s1`, the figure is -1.45% (inactive); as for `COc1ccc(Nc2cc(C)nc(-n3nc(C)cc3C)n2)cc1`, 62.8% (active); as for `O=S(=O)(NCCc1ccc(F)cc1)c1cccc2cccnc12`, 0.907% (inactive).
Take `Cc1occc1C(=O)NC1CCCN(Cc2ccc(CC(C)C)cc2)C1` (configuration not stated): the activation was 1.93% (inactive).
As for `COC(=O)[C@]1(C)N[C@H](CN(C)C(=O)c2ccc(C(C)(C)C)cc2)[C@@H]2C(=O)N(C)C(=O)[C@@H]21`, the figure is 2.43% (inactive); as for `COc1ccc(/C=N/N=C2/C(=O)Nc3ccccc32)cc1O`, 10.4% (inactive).
With `CCc1nnc(NC(=O)CSc2nnnn2-c2cccc(C(C)=O)c2)s1`, the activation is -1.47% (inactive).
Then `Cn1cccc1/C=N/NC(=O)c1ccc(OC(F)(F)C(F)F)cc1`, with 2.77% (inactive); and `CCCCn1nc(C(=O)N2CCc3ccccc32)c2ccccc2c1=O`, with -1.34% (inactive).
Then `O=C(Nc1ccc(S(=O)(=O)N2CCOCC2)cc1)c1ccc2ncsc2c1`, with 2.81% (inactive); and `Nc1ccccc1SC(C[N+](=O)[O-])c1ccccc1` (configuration not stated), with 181% (active).
Regarding `CCCCOc1ccc(N(CC(=O)NCC2CCCO2)C(=O)CCC(=O)Nc2cc(C)ccn2)cc1` (configuration not stated), the activation is -1.23% (inactive).
As for `CC(=O)Nc1ccc(S(=O)(=O)Nc2ccc(N3CCCCC3)cc2)cc1`, the figure is 4.38% (inactive); as for `CSc1nnc(NC(=O)c2nc(S(=O)(=O)Cc3ccc(C)cc3)ncc2Cl)s1`, 72.6% (active); as for `O=C1CC(c2cccc(Cl)c2)CC(O)=C1C=Nc1ccccc1` (configuration not stated), 50% (active).
For the compound `O=C(CSc1ccccc1)Nc1ccc(C(=O)Nc2cccc(O)c2)cc1`, the activation is 2.1% (inactive).
Then `N#Cc1ccsc1NC(=O)CN1CCN(S(=O)(=O)c2cc(Cl)ccc2Cl)CC1`, with -1.62% (inactive).
As for `Cc1ccc(Oc2cnn(-c3ccccc3)c(=O)c2Br)cc1`, the figure is 2.08% (inactive); as for `COc1ccccc1N=Cc1c(O)c2ccccc2oc1=O`, 130% (active).
Then `CS(=O)(=O)N(Cc1ccccc1)c1ccc(C(=O)NN=C2CCCCCC2)cc1`, with 43.7% (active).
Turning to `O=C(Nc1ccc(-n2ccnc2P(=O)(O)c2ccccc2)cc1)c1ccccc1Br`, the activation was -1.3% (inactive).
As to `CS(=O)(=O)c1ccc(C(=O)OCC(=O)NNC(=O)COc2ccc(Cl)cc2)cc1`, the activation is -0.907% (inactive).
Then `Cc1nc2ccc(NC(=O)c3cccc(S(=O)(=O)N4CCOCC4)c3)cc2s1`, with 1.06% (inactive); and `O=C1CCN(C(=O)Nc2ccccc2)N1`, with -2.23% (inactive); and `CCCC(=O)Nc1ccc(C(=O)N/N=C/c2ccc[nH]2)cc1`, with -0.0357% (inactive).
For the compound `CSc1nc(-c2ccccc2)nc(C(Cl)Cl)n1`, the activation is 46.2% (active).
As for `C(=N/Nc1cc(N2CCOCC2)nc(N2CCOCC2)n1)/c1ccccc1`, the figure is 4.25% (inactive).
Then `COc1ccc(CCNC(=S)N2CCN(S(=O)(=O)c3ccc(Cl)cc3)CC2)cc1`, with 1.93% (inactive); and `O=C(CN1C(=O)c2cccnc2Oc2ccc(Cl)cc21)Nc1ccc(F)cc1`, with 1.1% (inactive).
On to `COc1ccccc1/C=N/N1CCN(Cc2ccccc2Cl)CC1`, for which the activation is -0.532% (inactive).
As for `CN1CCNC(=O)C1CC(=O)N1CC=C(c2ccc(F)cc2)CC1` (configuration not stated), the activation was -1.29% (inactive).
Then `COc1cccc2sc(Nc3nc(C)c(C(C)=O)s3)nc12`, with 309% (active); and `O=S(=O)(Nc1nccs1)c1ccc2c(c1)OCCO2`, with -1.47% (inactive); and `CC(=O)c1ccc(NC(=O)c2ccc(-n3cncn3)c([N+](=O)[O-])c2)cc1`, with 2.02% (inactive).
As for `COCCOC(=O)c1c(C)oc2cc(Br)c(OCC(N)=O)cc12`, the figure is 0.018% (inactive).
Regarding `CC1(C)CCSC(/C=C/c2ccccc2)=N1`, the activation is 57.7% (active).
Then `c1ccc2c(NCC3CCCO3)nc(-c3ccncc3)nc2c1` (configuration not stated), with -0.369% (inactive).
Regarding `CC1(C)CC(=O)C=C(NC2CC(C)(C)NC(C)(C)C2)C1`, the activation is 0.506% (inactive).
As for `CC(=O)Nc1ccc(Nc2ncnc3c2nnn3Cc2ccccc2Cl)cc1`, the figure is -0.872% (inactive); as for `C=CCN1CN(S(=O)(=O)c2ccc(OC)cc2)c2nc3ccccc3nc21`, 0.29% (inactive).
As to `O=C(CSCc1ccccc1)Nc1ccccc1`, the activation was 2.11% (inactive).
Then `COc1ccc(C(=O)CSc2nnnn2C)c(OC)c1`, with 0.876% (inactive).
Consider `Cc1c(CN2CCC(n3nccc3NC(=O)CCc3ccccc3)CC2)cnn1C`, for which the activation was 1.65% (inactive).
As to `Cc1cc(N/N=C\c2ccc(Br)cc2)nc(-n2nc(C)cc2C)n1`, the activation was 49.5% (active).
Regarding `COc1ccc(NC(=O)C(CC(C)C)NC(=O)C2CCC(C)CC2)cc1` (configuration not stated), the activation was 0.903% (inactive).
In the case of `CCCc1nn(C)c2c(=O)[nH]c(-c3cc(S(N)(=O)=O)ccc3OCC)nc12`, the activation is 0.336% (inactive).
As for `Cc1ccc(S(=O)Cc2ccc(C(=O)N3CCN(C4CCCCC4)CC3)o2)cc1` (configuration not stated), the activation is -0.502% (inactive).
As for `COc1ccc(-c2c(C(C)=O)c(C)nc3sc4c(=O)n(-c5ccc(C)cc5)nnc4c23)cc1`, the figure is -0.914% (inactive).
As for `Fc1ccc2nc(-c3ccccc3)nc(SCc3nnc(-c4ccccc4)o3)c2c1`, the figure is 0.865% (inactive); as for `COCCSc1nnc(NC(=O)CCS(=O)(=O)Cc2ccccc2)s1`, -0.572% (inactive).
As for `COc1ccc(NC(=O)C2=C(C)NC(=O)NC2c2ccccc2[N+](=O)[O-])cc1` (configuration not stated), the figure is -2.61% (inactive); as for `Cc1cccc(C)c1NC(=O)C(c1ccccc1)N1CC(=O)Nc2ccccc21` (configuration not stated), -0.493% (inactive); as for `CC1CN(C(=O)c2ccc([N+](=O)[O-])s2)CC(C)O1` (configuration not stated), 1.2% (inactive).
As to `CC(C)CNC(=S)NNC(=O)c1ccccc1OC(F)F`, the activation is -0.805% (inactive).
Then `CCCc1cc(=S)n2c([nH]c3ccccc32)c1C#N`, with 54.1% (active).
As for `COc1ccc(C2=NN(C(=O)c3ccccc3C(=O)O)C(c3ccccc3O)C2)cc1` (configuration not stated), the figure is 4.22% (inactive); as for `COc1ccccc1N1CCN(CC(=O)NCCc2ccc(S(N)(=O)=O)cc2)CC1`, -1.28% (inactive).
As for `O=C(N/N=C/c1cccnc1)c1ccc(NC(=O)c2ccc(F)cc2)cc1`, the figure is 1.11% (inactive); as for `Cc1cccc(NC(=O)CSC(N)=O)c1C`, -0.357% (inactive); as for `O=C(NNc1cc(Cl)ccc1Cl)c1cccnc1Cl`, 0.393% (inactive).
For `O=C(NNS(=O)(=O)c1ccccc1)c1cnn(-c2ccc(Cl)cc2)c1C(F)(F)F`, the activation was 2.88% (inactive).
As for `O=C(N/N=C/c1cc2c(cc1Br)OCO2)C1COc2ccccc2O1` (configuration not stated), the figure is 8.62% (inactive); as for `CC(=O)/C(=N\Nc1ccc(Cl)cc1Cl)Sc1cccc2cccnc12`, 184% (active).
For the compound `Cc1cc2c(cc1S(=O)(=O)NCc1ccc(Cl)cc1)OCC(=O)N2`, the activation is -0.754% (inactive).
For the compound `COc1ccc(CN2CN(C(C)C)CSC2=S)cc1`, the activation is 0.456% (inactive).
As for `COc1ccc(C(C[N+](=O)[O-])n2nc(C)cc2C)cc1` (configuration not stated), the figure is 59.5% (active); as for `O=C1C(=O)N(CC2COc3ccccc3O2)c2ccccc21` (configuration not stated), 2.24% (inactive); as for `CCOc1cc(N2CCOCC2)c(OCC)cc1NC(=O)C1=NN(c2cccc(C)c2)C(=O)CC1`, 1.02% (inactive).
For `COc1ccc(-n2cc(CNC3CCOCC3)c(-c3cccc(F)c3)n2)cc1`, the activation is 0.961% (inactive).
On to `COc1ccccc1/C=N\Nc1cc(C)nc(-n2nc(C)cc2C)n1`, for which the activation was 80.6% (active).
For `CCN(Cc1ccccc1)C(=O)CCS(=O)(=O)c1ccc2c(c1)oc(=O)n2C`, the activation was -2.75% (inactive).
As for `O=C1/C(=C/c2ccc(F)cc2)SC(=S)N1NS(=O)(=O)c1ccccc1`, the figure is 0.174% (inactive); as for `O=C(/C=C/Sc1ncn[nH]1)c1ccc(Cl)cc1`, -3.23% (inactive); as for `CC[C@H](C)C(=O)N[C@H]1CCCN1C(=O)/C=C/c1ccccc1`, -0.778% (inactive).
